In the library only some 2.6% were active in any assay of this set; here they are far more common.
procasp3 activ – procaspase-3 (human) activation. P42574. recombinant procaspase-3 D3A, Ac-DEVD-pNA absorbance 405 nm. activation, % at 8.5 µM. 330,000 tested, 0.11% active;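 active = activation above the mean of all tested compounds plus 3 SD, cut at about 21% in these data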;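 note: 0% = DMSO alone and 100% = DMSO wells spiked with extra 5 µM PC-3 D3A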
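Test system: Procaspase-3 D3A mutant; medium: Zinc-free HEPES/NaCl buffer with 0.01% Triton X-100 at pH 7.4; reagent: DEVD-pNA substrate; doses: one concentration, 8.5 µM nominal, 0.8% DMSO; times: 1 h preincubation plus 2 h reaction at 25 °C; signal: Epi-absorbance at 405 nm of released p-nitroaniline, 0 and 120 min; replicates: singlicate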
AHR activator – human AHR activation. AHR-responsive luciferase reporter cells, luminescence. P35869. 320,000 tested, 2.5% active. activation, % at 5 µM. AID 2796; in the data active = activation above about 47%;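 note: 0% = vehicle wells and 100% = reference agonist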
Target sequence (P35869 whole entry, looked up): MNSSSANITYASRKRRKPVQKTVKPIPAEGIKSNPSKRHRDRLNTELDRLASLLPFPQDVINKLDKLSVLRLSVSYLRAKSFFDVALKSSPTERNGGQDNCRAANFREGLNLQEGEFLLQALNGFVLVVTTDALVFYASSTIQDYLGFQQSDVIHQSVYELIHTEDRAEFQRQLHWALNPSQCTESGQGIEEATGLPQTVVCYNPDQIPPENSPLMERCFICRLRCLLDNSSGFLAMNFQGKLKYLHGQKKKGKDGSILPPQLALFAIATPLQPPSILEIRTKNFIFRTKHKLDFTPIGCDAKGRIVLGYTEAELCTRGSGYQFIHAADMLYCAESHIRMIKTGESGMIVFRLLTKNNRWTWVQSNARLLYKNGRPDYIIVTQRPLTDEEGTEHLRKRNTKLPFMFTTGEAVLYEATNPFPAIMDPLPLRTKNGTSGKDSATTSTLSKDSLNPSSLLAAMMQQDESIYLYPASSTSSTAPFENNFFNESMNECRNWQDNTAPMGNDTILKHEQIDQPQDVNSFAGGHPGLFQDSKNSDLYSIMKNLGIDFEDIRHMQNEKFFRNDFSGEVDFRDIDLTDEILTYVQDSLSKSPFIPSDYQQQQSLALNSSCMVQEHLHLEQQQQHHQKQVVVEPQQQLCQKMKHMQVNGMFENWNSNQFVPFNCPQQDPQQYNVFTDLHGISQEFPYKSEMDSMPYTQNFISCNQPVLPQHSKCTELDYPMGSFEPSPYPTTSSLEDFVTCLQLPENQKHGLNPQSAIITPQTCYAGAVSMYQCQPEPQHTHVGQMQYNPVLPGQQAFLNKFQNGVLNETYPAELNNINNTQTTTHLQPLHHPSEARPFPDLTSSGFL
procasp7 counter – activates human procaspase-7, counter-screen for procaspase-3 activators; P55210; recombinant procaspase-7, Ac-DEVD-pNA absorbance 405 nm; D23A/D198A/D206A triple mutant, cannot self-cleave; scale: DMSO 0, 5 µM enzyme 100; activation, % at 8.5 µM; 330,000 tested, 0.093% active;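 active = percent activation above the screen-wide mean plus 3 SD, cut at about 25% in these data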
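System: Uncleavable procaspase-7 mutant enzyme; Amount: 2 µM procaspase-7 mutant as dispensed; Schedule: 1 h compound preincubation, 2 h substrate cleavage, 25 °C; Measured by: 405 nm absorbance of p-nitroaniline; Evaluation: percent activation from buffer-corrected 0–120 min absorbance change; Control set: low DMSO alone, high DMSO plus 5 µM PC-7.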
PolyA inh – blocks polyadenylation in yeast reporter cells; activity score, % at 12 µM; S. cerevisiae SKY197-pL101 polyadenylation reporter, beta-gal luminescence; efflux-impaired pdr1/pdr3 knockout yeast; score 100 = 6 SD above DMSO; 300,000 tested, 0.02% active;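 active = lowest replicate activity score at least 50, where 100 means six control SD above control mean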;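 note: yeast exposed to compound for 9 h at 30 °C; higher score means more reporter readthrough which indicates perturbed polyadenylation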
An asterisk follows results filed as active; . = not tested or not shown.

SMILES	procasp3 activ	AHR activator	procasp7 counter	PolyA inh
COc1ccc(NC(=O)NC2(C(=O)N3CCCC(C)C3)CCCCC2)cc1 (stereo not drawn)	6	1	2	-12
O=[N+]([O-])c1ccc(/C=N\NS(=O)(=O)c2ccc(F)cc2)o1	-5	2	-13	27
Cc1cccc(Cl)c1OCCCn1ccnc1	2	58*	1	3
COc1cccc(NC(=O)C(=O)NCc2ccncc2)c1	12	53*	-5	6
O=S(=O)(NC1CC1)c1ccc(S(=O)(=O)N2CCN3CCCC3C2)cc1 (stereo not drawn)	-1	-1	-3	3
COc1cc2c(cc1NC(=O)COC(=O)[C@@H](NC(=O)c1ccccc1F)C(C)C)oc1ccccc12	2	59*	6	-6
CNC(=O)c1sccc1-n1cccc1	3	2	0	-9
Nc1ccc2cn[nH]c2c1	1	49*	-2	-5
Cc1cc(NC(=O)c2ccc(F)cc2)n(CCOC(=O)c2ccc(F)cc2)n1	-2	50*	-1	17
OCc1ccccc1O[C@@H]1O[C@H](CO)[C@@H](O)[C@H](O)[C@H]1O	10	0	10	-11
Cc1ccc(C)c(NC(=S)Nc2ncccc2C)c1	-3	19	9	-40
CCc1ccc(NC(=O)CS(=O)CC(=O)Nc2ccc(N3CCOCC3)cc2)cc1 (stereo not drawn)	-8	-2	7	-8
Cc1ccc(CSc2ccc3nnc(-c4cccnc4)n3n2)cc1	4	71*	8	-2
COc1cccc(CNc2ccc3c(c2)nc(C)n3C)c1OC	1	67*	12	19
Cc1c(/C=N/NC(=O)c2cccnc2)c2ccccc2n1Cc1ccccc1	-6	28	-2	-6
CCCN(CCC)CCNC(=O)c1cc2c(-c3ccc(Cl)cc3)nn(C)c2s1	3	39	11	8
Cn1c(=O)c(C(=O)NNC(=O)c2ccccc2Cl)c(O)c2ccccc21	3	36	-3	88*
Cc1nc(Nc2cccc(F)c2)c2oc3ccccc3c2n1	14	49*	-3	-44
Cn1cc([N+](=O)[O-])c(C(=O)NCc2cc3cc(Cl)ccc3[nH]2)n1	8	48*	-4	-8
COc1ccc(NC(=O)COC(=O)c2cc3c(s2)CCC3)cc1	-3	0	7	.
Cc1cc(C)nc(N/N=C/c2cn[nH]c2-c2ccccc2)n1	0	67*	6	4
Cc1ccc(-c2nnc(-c3ccc4c(c3)OCO4)o2)cc1	-1	79*	-7	.
O=C(OCc1nc2ccccc2c(=O)[nH]1)c1cccs1	6	55*	8	0
Cc1ccccc1CSc1nc2ccccc2c(=O)n1C	-2	7	-6	.
COCC(=O)Nc1nc(-c2ccccc2)ns1	-1	47*	4	-1
SMILES	procasp3 activ	AHR activator	procasp7 counter	PolyA inh
COc1ccc(/C=N\NC(=O)c2ccccc2F)cc1COc1ccc(F)cc1	2	31	5	-9
CC(=O)Nc1ccc(S(=O)(=O)NC2=C(N3CCN(c4ccc(F)cc4)CC3)C(=O)c3ccccc3C2=O)cc1	-3	85*	-8	-10
COc1ccc(C(=O)N=c2sc3c(C)ccc(OC)c3n2C)cc1OC	2	21	10	-4
Cc1nn(Cc2ccccc2)c(Cl)c1/C=N/NC(=O)c1cccnc1	3	52*	12	10
Cn1c(C(=O)Nc2ccc(Cl)cc2)cc2cc(Cl)ccc21	1	68*	11	-21
Cc1cccc(NC(=S)/N=C(\N)Nc2nc(C)c3cc(C)ccc3n2)c1	6	-11	5	-22
O=C1C(C=NCc2ccccn2)=C(O)c2ccccc21	2	60*	-7	-12
Cn1ncc([N+](=O)[O-])c1C(=O)Nc1ccc(Cl)cc1	0	72*	12	-9
COC(=O)c1ccc(NC(=O)c2cnc3scc(C)n3c2=O)cc1	-6	-2	-8	-1
Cn1ccnc1SCC(=O)n1c2c(c3ccccc31)CCCC2	-2	72*	2	-16
CCOc1ccccc1Nc1cc(C)nc2ccc(C)cc12	-1	48*	-2	5
Nc1c(C(=O)Nc2ccccc2)sc2nc3c(c(-c4ccco4)c12)CCC3	-9	15	-7	-15
COc1ccc(-c2cn3ccc4ccccc4c3n2)cc1	9	48*	2	-3
OCCN(CCO)c1ncnc2c1oc1ccc(Br)cc12	-1	72*	-5	18

From PubChem
